# Paper PMC6936494 (Proceedings of the National Academy of Sciences of the …, 2019)
# Entries after “also recorded” stand apart in the source; their conditions may differ. Where two headings read alike, the source gives them in different places.
# B1: N-terminal LiaX: purified N-terminal LiaX (residues 1-277; His-tagged variant residues 1-275) (protein)
# chain: MKERERVLELVKKGILTSEEALILLENMATEKDEKQIEKAAEKVDTQNIGTTNKEDQVADLMNALEKGESEGPTVDSFEENTQDSAEKDRENLERILDELATKANRASAELDEVNAEIAGIKEEIKEVAEEIGTLDTKEELDALTEDEQVQRKDLHVLLAQLEEKLATQSTEKTALEEELKNIRKEQWKGQWNDTKEKVSSQFSEEWKDQATDTFNQVGGKVAEVGGQVGEFLKKTFNSFSDTMNDNVEWKDIKMKVPGVATTKFEHEFNYPNPQ
# modifications: labeled with a RED-tris-NTA his-tag specific dye (NanoTemper); left off: His6, C-terminal, kept
# Tests used:
# [1] = molecular target: N-terminal domain of LiaX (Enterococcus faecalis); assay: MST
# [2] = molecular target: N-terminal domain of LiaX (Enterococcus faecalis); assay: MST; remark: listed apart in the source
# full length LiaX = molecular target: T1, full length LiaX (Enterococcus faecalis, UniProt Q834B6); assay: LL-37 binding by microscale thermophoresis, amine reactive dye, full length LiaX; design: species or system Enterococcus faecalis S613
# T1 sequence (Q834B6 1-533): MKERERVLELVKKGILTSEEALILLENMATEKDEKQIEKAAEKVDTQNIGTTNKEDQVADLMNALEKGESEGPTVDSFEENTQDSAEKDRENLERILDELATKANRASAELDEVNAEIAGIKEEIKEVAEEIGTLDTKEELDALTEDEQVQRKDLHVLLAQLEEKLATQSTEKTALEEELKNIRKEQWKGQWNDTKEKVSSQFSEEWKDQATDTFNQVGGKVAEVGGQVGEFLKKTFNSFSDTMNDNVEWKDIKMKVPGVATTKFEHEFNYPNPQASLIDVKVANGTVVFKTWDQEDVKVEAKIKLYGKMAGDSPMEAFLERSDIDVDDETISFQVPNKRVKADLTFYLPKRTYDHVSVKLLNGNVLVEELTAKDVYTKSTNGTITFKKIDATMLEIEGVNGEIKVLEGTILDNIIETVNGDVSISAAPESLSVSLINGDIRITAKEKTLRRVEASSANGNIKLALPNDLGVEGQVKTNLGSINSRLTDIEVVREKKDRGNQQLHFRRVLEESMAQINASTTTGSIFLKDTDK
# Method in brief: (§1)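 Recombinant LiaX (full length or N-terminal domain, His/SUMO-tagged) was expressed in E. coli BL-21 and nickel-column purified, then labeled with NT-647. Microscale thermophoresis ran at 25% LED power in 0.1 M phosphate buffer pH 7.4, 0.0027 M KCl, 0.137 M NaCl and 1 mM TCEP, with or without 5% DMSO. Fluorescence changes were recorded across increasing LL-37 variant concentrations to derive Kd.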
# N-terminal LiaX = molecular target: T2, N-terminal LiaX (Enterococcus faecalis, UniProt Q834B6); assay: LL-37 binding by microscale thermophoresis, amine reactive dye, N-terminal LiaX; design: species or system Enterococcus faecalis S613
# T2 sequence (Q834B6 1-277): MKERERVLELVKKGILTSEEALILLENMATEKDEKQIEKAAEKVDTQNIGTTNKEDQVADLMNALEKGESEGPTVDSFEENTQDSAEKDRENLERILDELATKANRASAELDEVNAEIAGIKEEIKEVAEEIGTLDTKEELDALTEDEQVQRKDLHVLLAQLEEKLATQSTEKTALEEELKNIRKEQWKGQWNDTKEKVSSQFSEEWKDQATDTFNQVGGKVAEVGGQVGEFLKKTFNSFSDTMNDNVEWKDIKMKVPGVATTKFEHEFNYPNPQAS
# Method in brief: as §1
# [3] = molecular target: T3, N-terminal domain of LiaX (Enterococcus faecalis, UniProt Q834B6); assay: Microscale thermophoresis with His-tag specific dye, N-terminal domain of LiaX; format: binding, Enterococcus faecalis S613
# T3 sequence (Q834B6 1-275): B1 chain
# OG1RF and S613 = conditions: including against E. faecalis; ref [23], [24]; cited from earlier work
# liaFSR and liaXYZ = assay: qRT-PCR for liaFSR and liaXYZ expression; format: cell-based, Enterococcus faecalis; conditions: OG1RF
# [4] = system: Staphylococcus aureus ATCC29213; assay: DAP MIC by broth microdilution with exogenous LiaX or N-terminal LiaX, S. aureus; format: cell-based; conditions: 50 nM exogenous protein
# E. faecalis [5] = assay: Growth kinetics with LiaX; format: cell-based, Enterococcus faecalis; conditions: functional concentrations; 100 nM in BHI, OD600, 24 h
# E. faecalis [6] = assay: C. elegans infection assay with exogenous N-terminal LiaX; format: in vivo, Enterococcus faecalis; host Caenorhabditis elegans
# Method in brief: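 Recombinant N-terminal LiaX domain (His/SUMO-tagged) was expressed in E. coli BL-21 and nickel-column purified. Synchronized young adult worms (60–90) were infected with E. faecalis on BHI agar plus gentamicin (10 µg/mL). They were then moved to a liquid killing format (20% BHI broth, 80% M9W buffer) containing N-terminal LiaX at 0.1 to 500 nM, held at 25 °C, and deaths scored daily. Results come from 3 independent experiments, with Kaplan–Meier log-rank or 1-way ANOVA analysis.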
# E. faecalis strains = assay: LL-37 killing assay; format: cell-based, Enterococcus faecalis; conditions: OG1RFΔliaR; 50 µg/ml LL-37, 2 h
# [7] = system: DAP-S E. faecalis strains; format: cell-based, Enterococcus faecalis
molecule,measurement,setting,value
human cathelicidin LL-37 (peptide),Kd,[1],10.6 µM
same,Kd,[2],5.27 µM
CC[C@H](C)[C@H](NC(=O)[C@H](CCCCN)NC(=O)[C@H](CCC(=O)O)NC(=O)[C@H](CCCCN)NC(=O)[C@H](CO)NC(=O)[C@H](CCCCN)NC(=O)[C@H](CCCNC(=N)N)NC(=O)[C@H](Cc1ccccc1)NC(=O)[C@H](Cc1ccccc1)NC(=O)[C@H](CC(=O)O)NC(=O)CNC(=O)[C@H](CC(C)C)NC(=O)[C@@H](N)CC(C)C)C(=O)NCC(=O)N[C@@H](CCCCN)C(=O)N[C@@H](CCC(=O)O)C(=O)N[C@@H](Cc1ccccc1)C(=O)N[C@@H](CCCCN)C(=O)N[C@@H](CCCNC(=N)N)C(=O)N[C@H](C(=O)N[C@H](C(=O)N[C@@H](CCC(N)=O)C(=O)N[C@@H](CCCNC(=N)N)C(=O)N[C@H](C(=O)N[C@@H](CCCCN)C(=O)N[C@@H](CC(=O)O)C(=O)N[C@@H](Cc1ccccc1)C(=O)N[C@@H](CC(C)C)C(=O)N[C@@H](CCCNC(=N)N)C(=O)N[C@@H](CC(N)=O)C(=O)N[C@@H](CC(C)C)C(=O)N[C@H](C(=O)N1CCC[C@H]1C(=O)N[C@@H](CCCNC(=N)N)C(=O)N[C@H](C(=O)N[C@@H](CCC(=O)O)C(=O)N[C@@H](CO)C(=O)O)[C@@H](C)O)C(C)C)[C@@H](C)CC)C(C)C)[C@@H](C)CC [LL-37],Kd,full length LiaX,8.26 ± 0.28 µM
same,Kd,N-terminal LiaX,10.6 ± 0.43 µM
same,Kd,[3],5.27 ± 1.14 µM
SSLLEKGLDGAKKAVGGLGKLGKDAVEDLESVGKGAVHDVKDVLDSVL [DCD-1L],antimicrobial activity,OG1RF and S613,"broad-spectrum antimicrobial activity, including against E. faecalis"
same,binding affinity to N-terminal domain of LiaX,"[3]; His-tag specific dye, DCD-1L tested up to 1,000 µM",no detectable binding affinity
B1,transcription of liaFSR and liaXYZ,"liaFSR and liaXYZ; 50 nM protein without DAP, vs untreated",no effect on the levels of transcription
same,LiaFSR activation relative to DAP alone or DAP with full-length LiaX,liaFSR and liaXYZ; N terminus of LiaX plus DAP,significantly higher and more pronounced
same,transcription of liaFSR and liaXYZ,"liaFSR and liaXYZ; protein plus subinhibitory DAP, listed as N terminus of LiaX",maximal activation of the LiaFSR cell envelope stress response; also recorded: highly up-regulated
same,change in DAP MIC,[4],did not change under any condition
same,effect on growth of E. faecalis,E. faecalis [5],no impact on the growth
same,virulence in C. elegans,"E. faecalis [6]; OG1RF and S613, 100 nM purified N-terminal LiaX (Fig. 6), listed as N terminus of LiaX",more virulent; also recorded: increased virulence
same,"virulence in C. elegans, dose dependence","E. faecalis [6]; OG1RF or S613, 5-100 nM N-terminus LiaX",dose-dependent manner
same,virulence in C. elegans,"E. faecalis [6]; OG1RFΔliaR and TMΔliaR, exogenous N terminus of LiaX","did not, however, alter the virulence"
same,protection from LL-37 killing,E. faecalis strains,did not protect OG1RFΔliaR from LL-37–mediated killing
same,increase in DAP MIC,"[7]; OG1RF, 50 nM exogenous protein",over 8 fold
same,protection against DAP,"[7]; OG1RF, 1 to 100 nM N-terminal LiaX, up to 200 nM full-length LiaX",high level of protection to OG1RF in a concentration-dependent manner
same,protection against DAP,"[7]; OG1RFΔliaR, 50 nM exogenous protein",did not protect OG1RFΔliaR against DAP
same,increase in DAP MIC,"[7]; S613, 50 nM exogenous protein",over 8 fold
